Compounds with a hit are over-represented: about 4.4% of the library has one in this group of screens.
T cruzi inh – T. cruzi replication inhibition | T. cruzi beta-gal in NIH3T3, luminescence, 90 h | inhibition, % (no concentration beside the values) | actives 1.4% (n = 300,000) | AID 1885;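 active means mean inhibition across valid replicates above about 55%, limit read from the data; inconclusive means mean below that limit but half or more replicates reach it; inactive means mean below it, under half of replicates reach it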;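 further: signal also drops with host cell toxicity which is not excluded here; higher percent means less beta-gal luminescence so fewer parasites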
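System: Mouse NIH/3T3 fibroblasts infected with β-gal-expressing T. cruzi Tulahuen C4 | Quantity: NIH/3T3 cells, 5,000 per well | Reagent: 5000 reporter trypomastigotes per well | Dosing: Compound pinned at 50 nL/well, DMSO | Schedule: 3 h host attachment, then at least 90 h co-culture | Detection: GalScreen luminescence, 60 min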
HIF activator – HIF pathway transcriptional activation; AID 1910; activation, % at 7.5 µM (by protocol); actives 0.32% (n = 300,000); U2OS HRE-luciferase reporter, luminescence; normalized: DMSO 0%, desferrioxamine 100%;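 active means mean activation of at least 10% of the iron chelator positive control signal, with at least half of replicates also reaching 10%; inconclusive means mean and replicate majority disagree about reaching 10%; inactive means mean and most replicates under 10%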
Calb FLC – C. albicans growth modulation with fluconazole. AID 1979. C. albicans CaCi-2 + fluconazole, Alamar Blue growth, 48 h. actives 0.57% (n = 300,000). growth inhibition, % (concentration not given with the values);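 active means growth inhibition above about 58% in most replicates, limit read from the data, passing the limit was not always enough; inconclusive means exactly half the replicates above a set limit; inactive means most replicates below a set limit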;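 further: all wells also contain fluconazole at 8 µg/ml as a sub-toxic cotreatment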
HSF1 inh – HSF1 inhibition | NIH3T3-HGL HSE-luciferase, MG132-induced, luminescence 8 h; stronger effect = lower value | activity change, negative = inhibition, % at 7.5 µM (by protocol) | actives 0.77% (n = 300,000) | AID 2098;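 active means more than half of replicate wells show activity change below -50%, luminescence cut by over half; inconclusive means some wells, but at most half, below -50%; inactive means no replicate well below -50%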;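 further: luciferase reports HSF-1 transcriptional activity via heat shock element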
HSF-1 act – increases HSF-1 driven luciferase reporter signal | activation, % at 9 µM | actives 1.7% (n = 300,000) | NIH3T3-HGL HSF-1 luciferase reporter, MG132, 8 h; 100% = twice DMSO control signal;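 active means mean replicate activation of at least 50% with a set share of replicates each reaching 50%; inconclusive means only one of those two conditions met; inactive means mean below 50% and too few replicates reaching it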
Hits are given with their value; . = inactive; ? = inconclusive; / = no result shown.

SMILES	T cruzi inh	HIF activator	Calb FLC	HSF1 inh	HSF-1 act
Cc1ccc(CSc2nnc(CCCCCNC(=O)OC(C)(C)C)o2)cc1	.	14	.	.	.
COc1ccc(CCn2c(-c3ccco3)nc3nc4ccccc4nc32)cc1	.	.	.	.	.
COc1ccc(NC(C)c2ccccc2)cc1 (stereo not given)	.	.	.	.	.
COc1ccc(NC(=O)c2cc3ccccc3o2)cc1OC	.	.	.	.	.
COC(=O)c1cnc2c(c(C)nn2C)c1OC	.	.	.	.	59
[O-]/C(=C(\C(=S)NCc1ccccc1)[n+]1ccccc1)c1ccc(Cl)s1	.	.	.	.	.
CCOC(=O)CNC(c1ccccc1)c1cc(Br)ccc1NC(=O)OCC (stereo not given)	.	.	.	.	.
CCOc1ccc(-c2nc(CSCC(=O)NCC3CCCO3)c(C)o2)cc1 (stereo not given)	.	.	.	-57.3	.
Cc1ccc(NC(=O)CCc2c(C)nn(-c3ccc(N4CCCCC4)nn3)c2C)cc1C	.	.	.	.	56.0
COC(=O)c1ccc(NC(=O)c2ccc3nc(C)sc3c2)cc1	.	.	.	-68.3	.
COc1ccccc1-n1cnnc1SC(C)C(=O)Nc1ccc(NC(C)=O)cc1 (stereo not given)	.	.	.	.	.
CCOC(=O)C1CCCN(C2CCN(Cc3nc(-c4ccccc4)no3)CC2)C1 (stereo not given)	70	.	?	.	.
CC(=O)c1sc2nsc(SCCN3CCOCC3)c2c1N	.	.	.	.	.
CC(CC(=O)NCCc1ccc(Cl)cc1)S(=O)(=O)c1ccc2c(c1)NC(=O)CO2 (stereo not given)	.	.	.	.	.
O=C1C2C(c3ccccc3)CC=CC2[C@H](c2cccc([N+](=O)[O-])c2)N1Cc1ccccc1 (stereo not given in full)	56.1	.	.	.	.
Cc1ccc(NC(=O)/C=C/C(=O)O)c([N+](=O)[O-])c1	.	.	.	.	.
Cc1ccc(-n2nnnc2SCC(N)=O)c(C)c1	.	.	.	.	.
Cn1cccc1-c1cc(C(=O)N2CCc3c([nH]c4ccccc34)C2c2ccccn2)[nH]n1 (stereo not given)	.	.	98	.	.
CC(C)(NC(=O)c1cc(Cl)c2ccccc2c1O)C(=O)O	.	.	.	-83.4	.
CCOc1ccccc1NC(=S)NCc1ccco1	.	.	.	.	51.5
COc1ccc(NC(=O)Cc2nnc(SCC(=O)NC3=NCCS3)n2C)cc1	.	.	.	.	.
O=C(COc1ncnc2ccccc12)NCC1CCCO1 (stereo not given)	.	.	.	.	.
COc1ccccc1NC(=O)C(C)OC(=O)C1CCN(S(=O)(=O)c2ccc(C)c(C)c2)CC1 (stereo not given)	.	.	.	.	.
COc1ccc2nc(Cl)c(C#N)cc2c1	.	.	.	-65	.
CC(=O)C(Cc1ccccc1)NC(=O)CN1CCc2ccccc2C1 (stereo not given)	.	.	.	.	.
SMILES	T cruzi inh	HIF activator	Calb FLC	HSF1 inh	HSF-1 act
CC1=CC(C)(C)N2C(=O)C3(C(C#N)=C(N)Oc4cc(C)oc(=O)c43)c3cc(C)cc1c32 (stereo not given)	54.9	.	.	.	.
CN(C)CCN(C(=O)c1ccc(S(=O)(=O)N(C)C)cc1)c1nc2cc3c(cc2s1)OCCO3	60.7	.	.	.	.
Cc1cccc(CSc2cccc3cccnc23)c1	70	.	.	.	288
CC(C)CCNC(=O)C(c1ccc(O)cc1)N(Cc1cccs1)C(=O)C1COc2ccccc2O1 (stereo not given)	63.9	.	.	.	.
CCCn1nnc(NC(=O)c2ccc3ccccc3c2)n1	.	.	.	.	.
NC(=O)NC(=O)COC(=O)/C=C/c1cccc(Br)c1	.	.	.	.	.
COC(=O)CSc1nc2ccccc2o1	.	.	.	.	.
CN(C)CCN1C(=O)C2C(C(=O)Nc3cc(Cl)cc(Cl)c3)C3C=CC2(O3)C1C(=O)NC1CCCCC1 (stereo not given)	.	.	.	.	85
O=c1c(-c2nc3ccccc3s2)cccn1Cc1ccc(Cl)c(Cl)c1	.	.	.	.	52
CCOC(=O)C1CCCN(Cc2ccc(-c3ccccc3)cc2)C1 (stereo not given)	68	.	.	.	.
CCCC(C)C(=O)OCC(=O)Nc1ccc(Br)cc1 (stereo not given)	.	.	.	.	.
CCC1(OC(=O)CN(C)C)C(=O)OCc2c1cc1n(c2=O)Cc2cc3c(N)cccc3nc2-1 (stereo not given)	/	/	/	.	.
COc1ccc(/C=N/Nc2ccccn2)c(OC)c1OC	.	.	.	.	.
CCOC(=O)c1cnc(-n2nc(C)cc2C)nc1NC1CCCCC1	76.3	.	.	.	.
CCCC(C(=O)NC(C)(C)C)N(C(=O)c1snc(C(N)=O)c1N)c1ccc2c(c1)OCCO2 (stereo not given)	.	.	.	-73.9	.
CCCCN(CC)CCNC(=O)CCC(=O)Nc1ccc2nc(N3CCN(C)CC3)cc(C)c2c1	.	.	.	.	.
CCCc1cc(=O)oc2cc(C)c(CN3CCCC3)c(O)c12	.	.	.	.	63
CCOC(=O)c1c(NC(=O)COC(=O)c2nccnc2N)sc(C(=O)N(C)C)c1C	.	.	.	-51	.
CCN1CCN(c2ccc(S(=O)(=O)N3CCCCC3)cc2NC(=O)COc2cc(C)ccc2Cl)CC1	.	.	.	.	.
COc1cc(C(CCN2CCCC2)c2c(OC)cc(OC)c3c(-c4ccccc4)cc(=O)oc23)cc(OC)c1OC (stereo not given)	58	.	.	.	.
CC(=O)Nc1ccc2c(c1)nc(CCN1CCN(c3ccccn3)CC1)n2C	.	.	.	.	.
CC(=O)c1cnn(-c2ccc(Cl)c(Cl)c2Cl)c1C	.	.	.	.	.
c1ccc(-c2c[n+]3c(n2-c2ccccc2)CCC3)cc1	.	.	.	.	.
c1ccc2oc(SCc3nc4ccccc4s3)nc2c1	.	.	.	.	67
COc1ccccc1/C=C/C(=O)NC(=S)Nc1ccccn1	.	.	.	.	65.5
SMILES	T cruzi inh	HIF activator	Calb FLC	HSF1 inh	HSF-1 act
C=CC[n+]1c(/C=C2\C=Cc3cc(C)ccc3N2CC)ccc2ccccc21	65.8	.	?	.	.
COC(=O)c1c[nH]n2c(=O)c(Cc3ccc(F)cc3Cl)c(C)nc12	.	.	97	.	.
Nc1nc(-c2ccc(Cl)cc2)c(N=Nc2ccc(S(=O)(=O)N3CCOCC3)cc2)s1	59.1	.	.	.	.
CCc1c(O)nc(SCC(=O)Nc2nc3ccccc3s2)n(C2CCCCC2)c1=O	.	.	.	.	.
COc1ccc(NC(=O)c2c(N)no[n+]2[O-])c(OC)c1	.	.	.	.	.
CCOc1cc(NC(=S)NCCCN2CCOCC2)c(OCC)cc1NC(=O)c1ccc(C)cc1	.	.	?	.	.
